In ChEMBL document CHEMBL1122520, “Potential antitumor agents. 43. Synthesis and biological activity of dibasic 9-aminoacridine-4-carboxamides, a new class of antitumor agent” (J Med Chem, 1984):

Legend:
[1] = species on record: Mus musculus; experiment: Percentage increase in lifespan of treated animals over that of animals injected with tumor (10e6 P388 leukemia cells), at the optimal dose of 5.9 mg/(kg day); format: functional
[2] = tested on: HCT-8; experiment: Concentration required for 50% reduction of counted HCT-8 cells upon exposure for a period of 70h; format: functional; conditions: Homo sapiens, HCT-8, 70 h; read-out: ID50 (the source's name)
Outline: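 HCT-8 human colon adenocarcinoma cells grown in Alpha MEM with glutamine for 2 days before drug addition. Drug exposure for 70 h per table footnote, with 4-day incubation stated in methods. Trypsinized cells counted electronically. ID50 = nM concentration reducing counted cells to 50% of controls.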

[3] = pKa value for the side-chain cationic center; format: physicochemical
[4] = Lipophilicity (Rm) (RP-TLC); format: physicochemical
[5] = Logarithmic association constant determined by ethidium displacement from DNA co-polymers (adenine & thymine)
Outline: (§1)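 Binding constants derived from ethidium displacement from synthetic DNA copolymers, assuming competitive binding.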

[6] = tested on: L1210; experiment: Concentration required for 50% reduction of counted L1210 cells upon exposure for a period of 70h; format: functional; conditions: Mus musculus, L1210, 70 h; read-out: ID50 (the source's name)
Outline: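 L1210 leukemia cells cultured with drug for 70 h, then counted. ID50 taken as the nanomolar concentration reducing cell count to 50% of untreated controls.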

[7] = Logarithmic association constant determined by ethidium displacement from DNA co-polymers (G + C); outline: as §1
[8] = tested on: Mus musculus; experiment: Percentage increase in lifespan of treated animals over that of animals injected with tumor (10e6 P388 leukemia cells), at the optimal dose of 50 mg/kg day); g=No activity (ILS < 20%); format: functional, organism-based; parameters: dose 50 mg/kg
[9] = species on record: Mus musculus; experiment: Percentage increase in lifespan of treated animals over that of animals injected with tumor (10e6 P388 leukemia cells), at the optimal dose of 20 mg/(kg day); format: functional
[10] = species on record: Mus musculus; experiment: Percentage increase in lifespan of treated animals over that of animals injected with tumor (10e6 P388 leukemia cells), at the optimal dose of 13.3 mg/(kg day); format: functional
[11] = species on record: Mus musculus; experiment: Percentage increase in lifespan of treated animals over that of animals injected with tumor (10e6 P388 leukemia cells), at the optimal dose of 30 mg/(kg day); format: functional
[12] = species on record: Mus musculus; experiment: Percentage increase in lifespan of treated animals over that of animals injected with tumor (10e6 P388 leukemia cells), at the optimal dose of 2.6 mg/(kg day); format: functional
[13] = species on record: Mus musculus; experiment: Percentage increase in lifespan of treated animals over that of animals injected with tumor (10e6 P388 leukemia cells), at the optimal dose of 30 mg/(kg day); g=No activity (ILS < 20%); format: functional, organism-based
[14] = species on record: Mus musculus; experiment: Percentage increase in lifespan of treated animals over that of animals injected with tumor (10e6 P388 leukemia cells), at the optimal dose of 8.9 mg/(kg day); g=No activity (ILS < 20%); format: functional, organism-based
[15] = species on record: Mus musculus; experiment: Percentage increase in lifespan of treated animals over that of animals injected with tumor (10e6 P388 leukemia cells), at the optimal dose of 40 mg/(kg day); g=No activity (ILS < 20%); format: functional, organism-based
[16] = species on record: Mus musculus; experiment: Number of mice survived indefinitely out a group of 6; format: functional
[17] = species on record: Mus musculus; experiment: Percentage increase in lifespan of treated animals over that of animals injected with tumor (10e6 P388 leukemia cells), at the optimal dose of 8.9 mg/(kg day); format: functional
[18] = species on record: Mus musculus; experiment: Percentage increase in lifespan of treated animals over that of animals injected with tumor (10e6 P388 leukemia cells), at the optimal dose of 250 mg/(kg day); g=No activity (ILS < 20%)

Compound	IC50 [2]	Rm [4]	Log K [5]	IC50 [6]	Log K [7]	also measured
CCN(CC)CCNC(=O)c1cccc2c(N)c3ccccc3nc12	0.083 µM	-0.67	7.26	0.0055 µM	7.59	ILS [1]: 70%; pKa [3]: 9.2
CN(C)CCCNC(=O)c1cccc2c(N)c3ccccc3nc12	0.52 µM	-0.93	7.51	0.157 µM	7.6	ILS [8]: No activity (ILS <20%)
CCCCNc1c2ccccc2nc2c(C(=O)NCCN(C)C)cccc12	0.15 µM	-0.34	7.1	0.041 µM	7.69	ILS [9]: 70%
CCCCCNc1c2ccccc2nc2c(C(=O)NCCN(C)C)cccc12	0.16 µM	-0.23	6.91	0.043 µM	7.58	ILS [10]: 64%
NCCNC(=O)c1cccc2c(N)c3ccccc3nc12	1.5 µM	-1.18	7.36	0.414 µM	7.67	ILS [9]: 71%; pKa [3]: 9.1
CCCCCCNc1c2ccccc2nc2c(C(=O)NCCN(C)C)cccc12	0.21 µM	-0.04	7	0.065 µM	7.79	ILS [11]: 88%
CN(C)CCNC(=O)c1ccc2c(N)c3ccccc3nc2c1	> 5 µM	-1.06	7.18	> 2 µM	7.66	
CN(C)CCCCCCNC(=O)c1cccc2c(N)c3ccccc3nc12	1.75 µM	-0.58	7.41	1.54 µM	7.4	
CNc1c2ccccc2nc2c(C(=O)NCCN(C)C)cccc12	0.125 µM	-1.11	7.17	0.015 µM	7.65	
CN1CCN(C(=O)c2cccc3c(N)c4ccccc4nc23)CC1	> 1.5 µM	-1.29	6.58	> 2 µM	6.45	
CN(C)CCCCCNC(=O)c1cccc2c(N)c3ccccc3nc12	1.8 µM	-0.73	7.45	1.37 µM	7.45	
COCCNc1c2ccccc2nc2c(C(=O)NCCN(C)C)cccc12	0.4 µM	-0.76	6.73	0.085 µM	7.35	ILS [10]: 47%
Nc1c2ccccc2nc2c(C(=O)NCCN3CCCCC3)cccc12	0.38 µM	-0.7	7.12	0.102 µM	7.1	ILS [12]: 33%; pKa [3]: 8.9
Nc1c2ccccc2nc2c(C(=O)NCCN3CCOCC3)cccc12	2 µM	-1	7.29	1.02 µM	7.58	pKa [3]: 6.7; ILS [13]: No activity (ILS <20%)
CN(C)CCNC(=O)c1cccc2c(NCCO)c3ccccc3nc12	0.54 µM	-1.19	6.82	0.484 µM	7.61	ILS [14]: No activity (ILS <20%)
Nc1c2ccccc2nc2c(C(=O)NCCc3ccccn3)cccc12	3.2 µM	-0.57	6.94	1.9 µM	7.03	ILS [15]: No activity (ILS <20%); pKa [3]: 5.9
CN(C)CCNC(=O)c1cccc2c(N)c3ccccc3nc12	0.055 µM	-1.11				Survivors [16]: 1
CCNc1c2ccccc2nc2c(C(=O)NCCN(C)C)cccc12	0.188 µM	-0.88	7.14	0.094 µM	7.69	ILS [17]: 30%
CN(C)CCCCNC(=O)c1cccc2c(N)c3ccccc3nc12	1 µM	-0.89	7.49	0.43 µM	7.43	
CCCNc1c2ccccc2nc2c(C(=O)NCCN(C)C)cccc12	0.203 µM	-0.57	7.23	0.046 µM	7.79	ILS [10]: 64%
CN(C)CCNC(=O)c1cccc2c(NCCN(C)C)c3ccccc3nc12	1.3 µM	-1.72	7.83	0.46 µM	8.2	ILS [14]: No activity (ILS <20%)
Nc1c2ccccc2nc2c(C(=O)NCCNCCO)cccc12	1.6 µM	-1.06	7.34	0.077 µM	7.73	ILS [9]: 73%; pKa [3]: 8.5
CN(C)CCNC(=O)c1ccc2nc3ccccc3c(N)c2c1	> 5 µM	-1	7.08	> 2 µM	7.55	pKa [3]: 8.6; ILS [18]: No activity (ILS <20%)
CN(C)CCCCCCCNC(=O)c1cccc2c(N)c3ccccc3nc12	2 µM	-0.44	7.43	1.18 µM	7.3	
